Most compounds without a hit are left out; they make up all but 3% or so of the library.
M4 ag – agonists of human muscarinic M4 receptor (CHRM4). activation, % at 3 µM. CHO-K1 hM4/Gqi5, Fluo-8 calcium fluorescence; vehicle 0%, full acetylcholine response 100%. AID 624127. 360,000 compounds, 0.14% hits;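 active means activation above the run mean over all test wells plus 3 SD, cut at about 32% in these data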;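 further: peak over basal fluorescence ratio per well then scaled between controls; 0% = DMSO wells and 100% = acetylcholine at EC100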
Target sequence (P08173 whole entry, looked up): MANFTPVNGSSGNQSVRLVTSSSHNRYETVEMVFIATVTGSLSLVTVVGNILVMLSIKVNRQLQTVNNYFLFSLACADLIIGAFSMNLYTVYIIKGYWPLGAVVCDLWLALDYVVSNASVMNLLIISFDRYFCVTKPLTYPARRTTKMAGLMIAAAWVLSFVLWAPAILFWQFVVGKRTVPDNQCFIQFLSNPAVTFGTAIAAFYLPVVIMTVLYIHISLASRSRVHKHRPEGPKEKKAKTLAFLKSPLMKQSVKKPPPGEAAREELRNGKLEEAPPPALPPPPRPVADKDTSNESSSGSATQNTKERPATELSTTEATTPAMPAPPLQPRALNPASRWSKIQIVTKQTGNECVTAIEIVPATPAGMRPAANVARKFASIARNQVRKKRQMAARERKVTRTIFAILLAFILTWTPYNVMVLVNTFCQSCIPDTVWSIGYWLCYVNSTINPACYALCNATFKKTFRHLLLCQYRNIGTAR
CHRM4 PAM – CHRM4 positive allosteric modulation | CHO-K1 hM4/Gqi5, Fluo-8 calcium fluorescence, ACh EC20; 0% = ACh EC20, 100% = maximal ACh | activation, % at 3 µM | P08173 | 360,000 compounds, 0.4% hits | AID 624126;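 active means activation above its plate's cutoff, the mean activation of sample wells plus 3 SD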
TAAR1 antagonist – antagonists of human TAAR1; CHO RD-HGA16 TAAR1, Fluo-8 calcium fluorescence, antagonist; inhibition, % at 3 µM; 360,000 compounds, 1.5% hits; AID 624466;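 active means inhibition above a per-plate cutoff, the mean inhibition of test compounds on that plate plus 3 SD, cut at about 49% in these data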;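 further: 0% = DMSO plus EC80 beta-PEA response and 100% = DMSO alone without agonist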
Target sequence (Q96RJ0 whole entry, looked up): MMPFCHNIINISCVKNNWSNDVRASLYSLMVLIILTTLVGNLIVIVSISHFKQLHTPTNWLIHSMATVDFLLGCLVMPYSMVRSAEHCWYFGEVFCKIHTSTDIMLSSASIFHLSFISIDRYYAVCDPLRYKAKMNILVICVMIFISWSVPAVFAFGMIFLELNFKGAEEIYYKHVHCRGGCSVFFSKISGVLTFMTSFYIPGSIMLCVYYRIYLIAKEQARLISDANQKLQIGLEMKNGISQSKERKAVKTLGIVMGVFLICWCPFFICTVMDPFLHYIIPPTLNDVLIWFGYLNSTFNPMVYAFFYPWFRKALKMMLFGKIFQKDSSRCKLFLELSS
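Test system – hTAAR1-expressing CHO RD-HGA16 cells, Gα16-coupled · Reagent – β-PEA at EC80 concentration, post-compound challenge · Compound dosing – 3 µM, single point · Timing – 140 s kinetic read after compound, 140 s after agonist · Detection – Fluo-8 intracellular calcium dye fluorescence, real-time kinetic reads · Control set – DMSO and EC80 PEA controls · Repeats – n of 1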
TAAR1 agonist – human TAAR1 agonism; AID 624467; 360,000 compounds, 0.99% hits; activation, % at 3 µM; CHO RD-HGA16 TAAR1, Fluo-8 calcium fluorescence; vehicle wells 0%, saturating PEA agonist 100%; Q96RJ0;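 active means activation above the mean activation of all test compounds in the run plus 3 SD, cut at about 38% in these data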
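System: CHO-derived RD-HGA16 cells with stable Gα16 and human TAAR1 / Times: 17-24 h plating, Fluo-8 75 min 37 °C, 30 min RT / Technique: calcium-sensitive Fluo-8 signal, excitation 470-495, emission 515-575 nm / Measure: % activation relative to PEA EC100 response / Benchmarks: DMSO and PEA EC100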
CHRM4 antagonist – CHRM4 antagonism in calcium assay; inhibition, % at 3 µM; CHO-hM4 cells, ACh EC80, Fluo-8 calcium fluorescence; 360,000 compounds, 0.73% hits; P08173; AID 624125;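 active means inhibition above its plate's cutoff, the mean inhibition of sample wells plus 3 SD, cut at about 27% in these data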;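 further: 0% = acetylcholine EC80 with DMSO and 100% = DMSO without agonist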
TAAR1 ag confirm – human TAAR1 agonism, confirmed. activation, % at 3 µM. CHO RD-HGA16 TAAR1, Fluo-8 calcium fluorescence; scaled: DMSO 0%, maximal phenethylamine 100%. shares compounds with TAAR1 agonist. 2,400 compounds, 82% hits;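 active means activation above a cutoff set at the run's mean compound activation plus 3 SD, cut at about 39% in these data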
Ga16 ag counter – counter-screen for TAAR1 agonists: nonselective agonists in parental cells; shares compounds with TAAR1 agonist; CHO-Ga16 parental, Fluo-8 calcium fluorescence; normalized to maximal ATP response, DMSO zero; activation, % at 3 µM; 2,400 compounds, 50% hits; AID 651787;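 active means activation above the run cutoff, the mean activation over all tested wells plus 3 SD, cut at about 12% in these data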;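 further: 0% = DMSO wells and 100% = maximal ATP response on the peak over basal ratio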
TAAR1 desensitize – counter-screen for human TAAR1 agonists: agonists that desensitize TAAR1; shares compounds with TAAR1 agonist; CHO RD-HGA16 hTAAR1, Fluo-8 calcium, beta-PEA response inhibition; 2,400 compounds, 46% hits; inhibition, % at 3 µM; AID 651951;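 active means inhibition above the run cutoff, the mean inhibition of all test compounds plus 3 SD, cut at about 49% in these data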;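 further: beta-PEA stimulus applied at its EC80; loss of beta-PEA calcium signal after compound pretreatment read as receptor desensitization; 0% = DMSO with beta-PEA at EC80 and 100% = DMSO alone without agonist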
Ga16 nonsel ant – counter-screen for TAAR1 agonists: nonselective Ga16 antagonists | shares compounds with TAAR1 agonist | CHO-Ga16 ATP-induced calcium, Fluo-8 fluorescence | inhibition, % at 3 µM | 2,400 compounds, 39% hits | AID 651952;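 active means inhibition above the plate's mean compound inhibition plus 3 SD, computed per plate, cut at about 22% in these data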;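 further: 0% = EC80 ATP with DMSO and 100% = DMSO wells without ATP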
* hit, by the source's call; x = not tested or not shown.

SMILES | M4 ag | CHRM4 PAM | TAAR1 antagonist | TAAR1 agonist | CHRM4 antagonist | TAAR1 ag confirm | Ga16 ag counter | TAAR1 desensitize | Ga16 nonsel ant
Cc1ccccc1NC(=O)N1CCc2ccccc2C1 | 0.6 | -5.8 | 0.4 | 83.6* | -7.7 | 62.7* | -0.1 | 17.0 | 4.6
O=C(CCN1CCC(c2ccccc2)C1)c1cccs1 (stereo unspecified) | 0.7 | -7.7 | 91.9* | 100.1* | 10.2 | 100.1* | 7.9 | 94.8* | 5.8
COCCCOc1cc(NCc2ccccc2)c2ncn(C(C)C)c2c1 | -0.3 | 12.1 | -9.4 | 14.7 | -13.3 | x | x | x | x
CN(C)CCNc1ncnc2c1ncn2[C@H]1CN(CCc2ccccc2)C[C@@H](CO)O1 | 0.3 | 6.7 | -16.5 | 57.6* | -17.6 | 47.9* | -0.7 | 6.8 | 4.3
COc1ccc(CC(N)c2csc(NC(=O)CCc3ccccc3)n2)cc1 (stereo unspecified) | 24.2 | -8.8 | 59.3* | 61.9* | 6.1 | 31.2 | 27.9* | 40.4 | 37.5*
CCOC(=O)C(NCCc1ccccc1F)(NC(=O)CC)C(F)(F)F (stereo unspecified) | 0.3 | -1.9 | x | x | 3.0 | x | 6.1 | x | 7.6
Cc1cccc(C(CC(=O)NCCc2ccccc2)c2ccccc2)c1O (stereo unspecified) | 7.2 | -8.5 | 29.5 | 66.3* | -6.0 | 91.6* | 3.4 | 61.1* | 4.1
O=C(CCc1ccccc1)NNC(=S)NC(=O)c1ccccc1 | 2.2 | 4.4 | 17.2 | 87.7* | 5.3 | 74.8* | 55.5* | 34.0 | 25.0*
CC(=O)N1CCN(C(=O)COC(=O)COc2c(C)cc(C)cc2C)CC1 | 1.0 | 10.6 | -5.8 | 9.4 | -4.1 | x | x | x | x
Cc1ccc(CNC(=O)c2ccc(N(C)S(=O)(=O)c3ccccc3)cc2)cc1 | 6.2 | -12.8 | -24.4 | 6.1 | -6.3 | x | x | x | x
Nc1nonc1-n1nnc(C(=O)N/N=C/c2ccc(Br)cc2)c1-c1ccc2c(c1)OCO2 | 26.9 | 13.7 | 93.1* | 154.3* | -7.2 | 149.9* | 112.2* | 96.5* | 81.2*
CCC(=O)N(CC)c1nc(-c2cc(OC)ccc2OC)cs1 | -1.2 | 11.3 | 43.0 | 50.3* | -12.5 | 44.7* | 35.5* | 39.5 | 26.5*
CCOC(=O)N[C@@H](Cc1cccnc1)C(=O)N1CCC[C@H]1C(=O)NCCc1ccccc1Cl | x | x | 60.9* | 66.8* | x | 88.9* | 5.5 | 85.6* | 4.9
O=C(NN=Cc1ccc2c(c1)CCN2)c1cccs1 | -0.6 | -0.7 | -14.0 | 14.6 | -8.2 | x | x | x | x
CC1CCN(C(=O)C2CCCN(c3ncnc4c3nc3n4CCCCC3)C2)CC1 (stereo unspecified) | 2.9 | -2.4 | -16.3 | -0.8 | -11.1 | x | x | x | x
CCN1C(=O)C(CC(=O)Nc2ccc(OC)cc2)N(Cc2ccc(OC)c(OC)c2)C1=S (stereo unspecified) | 1.2 | -6.5 | -28.8 | 8.6 | 15.7 | x | x | x | x
CC(C)(C)OC(=O)N1CCC[C@@H]1C(=O)NCc1ccccc1Cl | -0.3 | 11.0 | -20.6 | 1.7 | -9.0 | x | x | x | x
COc1ccccc1CCNC(=O)C(=O)NCC1OCCCN1S(=O)(=O)c1ccc(F)cc1C (stereo unspecified) | 4.7 | -2.1 | 4.0 | 57.8* | -2.4 | 64.2* | 3.8 | 20.5 | 12.1
O=c1c2ccccc2nnn1Cc1nnc(-c2ccccc2Br)o1 | 2.7 | 0.7 | -1.2 | 66.7* | 1.4 | 114.5* | 79.7* | 22.0 | 0.9
CC(C)C[C@H]1CN(CCCC[C@H]2CNC(=O)C(=O)N2CCc2ccc(O)cc2)C(=O)C(=O)N1CCc1ccccc1 | -0.5 | 5.1 | 15.2 | -0.2 | 3.6 | x | x | x | x
O=C(NCCc1ccc(Cl)cc1)c1cccc(S(=O)(=O)N2CCCC2)c1 | 5.6 | -1.8 | -27.4 | 0.9 | -17.3 | x | x | x | x
Cc1cc(C)c2c(=O)n(CC(=O)Nc3ccc(Cl)cc3)sc2n1 | 61.0* | -38.1 | 80.1* | 86.7* | 30.7* | 100.0* | 60.9* | 87.3* | 68.1*
NC(Cc1ccc(F)cc1)c1csc(NC(=O)NC(c2ccccc2)c2ccccc2)n1 (stereo unspecified) | 17.3 | 6.6 | 67.8* | 56.4* | 27.8* | 25.1 | 23.0* | 35.4 | 44.7*
CC1Cn2c(nc(=O)c3c2NCN(CCc2ccccc2)C3)S1 (stereo unspecified) | 20.0 | -13.1 | 3.9 | 52.8* | 6.0 | 45.7* | 5.8 | 7.1 | 3.4
COC(=O)c1ccc(CNCC(O)COc2ccc(-c3ccccc3)cc2)cc1 (stereo unspecified) | 5.6 | -4.0 | 17.6 | 55.9* | -0.7 | 26.8 | 21.8* | 28.1 | 29.6*
SMILES | M4 ag | CHRM4 PAM | TAAR1 antagonist | TAAR1 agonist | CHRM4 antagonist | TAAR1 ag confirm | Ga16 ag counter | TAAR1 desensitize | Ga16 nonsel ant
O=C(NCc1ccncc1)[C@@H]1CCCN1C(=O)[C@H]1CCCN1C(=O)c1cccc2ccccc12 | 1.8 | 5.3 | -8.2 | 6.9 | -2.6 | x | x | x | x
COC(=O)C1=C(C)N(Cc2cccc(C(F)(F)F)c2)C(=NCC2CC2)NC1c1cccc(F)c1 (stereo unspecified) | x | x | 97.1* | 131.3* | x | 103.5* | 69.6* | 92.1* | 81.4*
Cc1cccc(CN2CCc3c(OCC(=O)N4CCCc5ccccc54)cccc3C2=O)c1 | 10.7 | -13.3 | 46.6 | 8.6 | 1.2 | x | x | x | x
Cc1ccc2[nH]c(=O)c(CN(CCc3ccccc3)Cc3nnnn3CC3CCCO3)cc2c1 (stereo unspecified) | 2.1 | -5.3 | 78.5* | 87.4* | -2.6 | 53.8* | 4.7 | 19.6 | 14.2
C(=NOCCc1ccccc1)c1cccnc1 | 0.9 | 3.2 | x | x | -8.3 | x | 0.2 | x | 6.2
COc1ccc(CCN2C(=O)CSCC2(C)C(=O)Nc2ccc3c(c2)OCCO3)cc1OC (stereo unspecified) | 4.1 | 4.5 | -5.7 | 0.6 | -13.5 | x | x | x | x
CC(C)C[C@H]1CN(CCCC[C@@H]2CNC(=O)C(=O)N2CC2CCCCC2)C(=O)C(=O)N1Cc1ccccc1 | -0.3 | 1.8 | -21.7 | 1.4 | 4.8 | x | x | x | x
Cc1cc(C)c2c(=O)n(CC(=O)Nc3cccc(F)c3)sc2n1 | 17.6 | -12.6 | 72.0* | 70.4* | 6.2 | 95.2* | 54.0* | 88.0* | 60.4*
O=C(c1cc(-c2ccccn2)nc2ccccc12)N1CCN(c2ncccn2)CC1 | 2.4 | -0.3 | 16.8 | 4.5 | 3.1 | x | x | x | x
Cc1cc(N2CCN(CC(C)(C)O)C[C@@H]2C)ccc1N1CCN(Cc2ccccc2)[C@@H](C)C1 | x | x | -35.5 | 1.7 | x | x | x | x | x
COc1cccc(C=NN(C)c2c([N+](=O)[O-])cc(C(F)(F)F)cc2[N+](=O)[O-])c1O | -0.1 | -8.9 | -13.5 | -1.3 | 22.0 | x | x | x | x
